Experimental findings from ChEMBL document CHEMBL1153804, “Optimization of a series of quinazolinone-derived antagonists of CXCR3” (Bioorg Med Chem Lett, 2009) are described below.

Each structure is given as a SMILES string. Residue numbers refer to the chain shown, from its start. Active and inactive are the calls of the source. The rule behind the calls is not given here.

Data set [1] has as its target T1, CXC chemokine receptor 3 (Macaca mulatta, UniProt B8PY99).
T1 sequence (B8PY99 whole entry): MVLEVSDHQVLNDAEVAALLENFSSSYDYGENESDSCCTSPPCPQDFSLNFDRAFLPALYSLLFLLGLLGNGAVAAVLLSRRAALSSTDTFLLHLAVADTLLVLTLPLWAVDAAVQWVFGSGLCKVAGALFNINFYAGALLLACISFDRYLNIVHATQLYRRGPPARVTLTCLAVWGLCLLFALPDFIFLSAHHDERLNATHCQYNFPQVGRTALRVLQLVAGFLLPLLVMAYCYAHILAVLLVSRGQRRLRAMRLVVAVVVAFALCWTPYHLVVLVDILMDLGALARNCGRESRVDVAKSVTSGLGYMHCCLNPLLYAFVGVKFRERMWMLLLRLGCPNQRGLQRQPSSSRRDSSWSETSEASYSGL
Description: Displacement of [125I]-IP10 from rhesus monkey CXCR3 expressed in human PBMC after 2 hrs in RPMI buffer by scintillation counting. In outline:
(§1)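 PBMC bearing CXCR3 were co-incubated with antagonist and recombinant human [125I]-IP10 for 2 h at room temperature in RPMI-1640 (no phenol red) with 0.5% BSA. Cells were harvested onto filter plates and bound radioactivity was counted by scintillation. IC50 values are means of three experiments.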
A general note: In a radioligand displacement assay an active substance lowers the binding of a labelled ligand.

Data set [2] deals with T2, C-X-C chemokine receptor type 3 (Homo sapiens, UniProt P49682).
T2 sequence (P49682 whole entry): T1 sequence (B8PY99 whole entry) with A83T, A259V
Description: Displacement of [125I]-1P10 from human CXCR3 expressed in human PBMC after 2 hrs by scintillation counting in plasma. The gist of the method: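 [125I]-IP10 displacement from CXCR3 on PBMC: cells co-incubated with antagonist and recombinant human [125I]-IP10 for 2 h at room temperature in EDTA-anticoagulated human plasma (from frozen stocks) in place of RPMI buffer. Filter harvest and scintillation counting; IC50 values are means of three experiments.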

Data set [3] can be described thus: Volume of distribution at steady state in rat at 0.5 mg/kg, iv. It counts as ADME, organism-based. Also on record: dose 0.5 mg/kg, route intravenous. The conditions noted are these: in vivo, read-out: Vdss.
The target in data set [4] is Cytochrome P450 2C9 (Homo sapiens, UniProt P11712). Description: Inhibition of CYP2C9. The format is ADME.
Data set [5] has as its target T3, C-X-C chemokine receptor type 3 (Rattus norvegicus, UniProt Q9JII9).
T3 sequence (Q9JII9 whole entry): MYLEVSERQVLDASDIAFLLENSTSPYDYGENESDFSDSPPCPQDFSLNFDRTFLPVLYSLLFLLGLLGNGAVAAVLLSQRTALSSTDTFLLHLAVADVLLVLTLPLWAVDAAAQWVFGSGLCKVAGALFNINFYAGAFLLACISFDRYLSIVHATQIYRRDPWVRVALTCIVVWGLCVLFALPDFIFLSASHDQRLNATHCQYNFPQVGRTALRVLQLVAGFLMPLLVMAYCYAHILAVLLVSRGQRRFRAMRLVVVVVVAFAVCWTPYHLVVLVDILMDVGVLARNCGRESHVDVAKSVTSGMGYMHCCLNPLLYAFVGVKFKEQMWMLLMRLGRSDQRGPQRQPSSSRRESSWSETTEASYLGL
Description: Displacement of [125I]-IP10 from rat CXCR3 expressed in human PBMC after 2 hrs in RPMI buffer by scintillation counting. In outline: as §1

Data set [6] is described as follows: Oral bioavailability in cynomolgus monkey at 5 mg/kg. The format is ADME, organism-based, Macaca fascicularis. The note with it: in vivo.
Data set [7] in a line: Volume of distribution at steady state in cynomolgus monkey at 1 mg/kg, iv. It counts as ADME, organism-based, Macaca fascicularis. Also on record: dose 1 mg/kg, route intravenous. The conditions noted are these: in vivo, read-out: Vdss.
A short description of data set [8]: Mean residence time in rat at 0.5 mg/kg, iv. It counts as ADME, organism-based. On the set-up: dose 0.5 mg/kg, route intravenous. The note with it: in vivo.
Data set [9] relates to Blood. Description: Drug level in bleomycin-induced mouse blood at 10 mg/mL, sc. It counts as ADME, tissue-based.
Data set [10] in a line: Mean residence time in cynomolgus monkey at 1 mg/kg, iv. Also on record: dose 1 mg/kg, route intravenous. The format is ADME, organism-based, Macaca fascicularis. The note with it: in vivo.
The subject of data set [11] is Blood. Kind of data set: Drug level in bleomycin-induced mouse blood at 1 mg/mL, sc. It counts as ADME, tissue-based.
Data set [12] relates to Mus musculus. Description: Effect on bleomycin-induced cellular recruitment in sc dosed mouse assessed as inhibition of cellular infiltration measured 6 days after bleomycin challenge. The format is functional, organism-based.
A short description of data set [13]: Oral bioavailability in mouse at 2 mg/kg. The format is ADME, organism-based. The conditions noted are these: in vivo.
The target of data set [14] is T4, C-X-C chemokine receptor type 3 (Mus musculus, UniProt O88410).
T4 sequence (O88410 whole entry): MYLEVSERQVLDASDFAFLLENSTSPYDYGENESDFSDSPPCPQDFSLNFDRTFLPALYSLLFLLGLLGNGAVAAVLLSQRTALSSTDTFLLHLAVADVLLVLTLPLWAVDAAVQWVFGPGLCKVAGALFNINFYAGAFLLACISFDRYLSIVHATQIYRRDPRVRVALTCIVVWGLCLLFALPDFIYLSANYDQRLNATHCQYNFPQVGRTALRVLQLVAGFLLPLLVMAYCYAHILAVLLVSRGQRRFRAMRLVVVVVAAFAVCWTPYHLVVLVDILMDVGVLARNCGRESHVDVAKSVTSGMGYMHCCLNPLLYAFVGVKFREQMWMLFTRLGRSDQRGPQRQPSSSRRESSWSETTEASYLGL
Description: Displacement of [125I]-IP10 from mouse CXCR3 expressed in human PBMC after 2 hrs in RPMI buffer by scintillation counting. In outline:
as §1

Data set [15] is described as follows: Oral bioavailability in dog at 2.5 mg/kg. The note with it: in vivo. The format is ADME, organism-based, Canis lupus familiaris.
Data set [16] concerns the target T5, C-X-C chemokine receptor type 3 (Canis lupus familiaris, UniProt Q5KSK8).
T5 sequence (Q5KSK8 whole entry): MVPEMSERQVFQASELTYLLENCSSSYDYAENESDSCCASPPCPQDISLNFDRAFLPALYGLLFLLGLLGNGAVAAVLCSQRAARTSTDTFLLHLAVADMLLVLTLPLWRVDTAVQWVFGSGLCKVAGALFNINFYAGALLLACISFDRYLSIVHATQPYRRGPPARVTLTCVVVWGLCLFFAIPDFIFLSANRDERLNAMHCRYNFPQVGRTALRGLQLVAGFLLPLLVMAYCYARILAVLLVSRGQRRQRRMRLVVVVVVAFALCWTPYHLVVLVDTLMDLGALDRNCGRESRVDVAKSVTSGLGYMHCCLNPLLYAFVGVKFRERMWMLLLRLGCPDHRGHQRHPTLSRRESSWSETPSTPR
Kind of data set: Displacement of [125I]-IP10 from dog CXCR3 expressed in human PBMC after 2 hrs in RPMI buffer by scintillation counting. In outline:
as §1

Data set [17] concerns Blood. Description: Drug level in bleomycin-induced mouse blood at 3 mg/mL, sc. It counts as ADME, tissue-based.
Data set [18] has as its target Cytochrome P450 3A4 (Homo sapiens, UniProt P08684). Kind of data set: Inhibition of CYP3A4. It counts as ADME.
For data set [19], the system named is Blood. Description: Drug level in bleomycin-induced mouse blood at 0.3 mg/mL, sc. It counts as ADME, tissue-based.

Cytochrome P450 2C9, sequence (P11712 whole entry): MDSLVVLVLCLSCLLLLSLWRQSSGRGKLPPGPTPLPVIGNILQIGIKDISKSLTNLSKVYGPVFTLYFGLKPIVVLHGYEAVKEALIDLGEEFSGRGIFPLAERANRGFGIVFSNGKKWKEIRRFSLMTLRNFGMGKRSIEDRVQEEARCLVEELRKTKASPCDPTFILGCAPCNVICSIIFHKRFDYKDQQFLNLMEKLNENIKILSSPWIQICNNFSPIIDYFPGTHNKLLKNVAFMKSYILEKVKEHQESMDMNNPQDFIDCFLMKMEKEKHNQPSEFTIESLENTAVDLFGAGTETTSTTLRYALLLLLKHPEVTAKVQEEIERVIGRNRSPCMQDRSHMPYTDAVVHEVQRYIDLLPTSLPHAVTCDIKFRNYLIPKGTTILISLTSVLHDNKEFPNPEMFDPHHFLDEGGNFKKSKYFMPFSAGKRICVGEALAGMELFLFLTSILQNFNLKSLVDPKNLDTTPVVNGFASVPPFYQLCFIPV
Cytochrome P450 3A4, sequence (P08684 whole entry): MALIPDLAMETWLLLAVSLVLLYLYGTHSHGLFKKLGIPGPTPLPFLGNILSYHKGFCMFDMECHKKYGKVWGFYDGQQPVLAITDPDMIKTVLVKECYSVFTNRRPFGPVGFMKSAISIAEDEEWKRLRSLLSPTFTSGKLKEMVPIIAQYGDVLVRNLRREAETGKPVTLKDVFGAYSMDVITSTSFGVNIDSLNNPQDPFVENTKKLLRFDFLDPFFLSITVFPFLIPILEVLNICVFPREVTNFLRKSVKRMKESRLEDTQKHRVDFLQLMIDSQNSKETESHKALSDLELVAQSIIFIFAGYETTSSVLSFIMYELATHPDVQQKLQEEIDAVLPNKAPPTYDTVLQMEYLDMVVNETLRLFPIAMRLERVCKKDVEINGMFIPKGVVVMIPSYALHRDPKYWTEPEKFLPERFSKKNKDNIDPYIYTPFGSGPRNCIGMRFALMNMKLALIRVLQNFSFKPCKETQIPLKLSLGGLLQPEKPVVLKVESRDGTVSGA

In the case of `CCS(=O)(=O)CCN(C(=O)Cc1ccc(F)c(C(F)(F)F)c1)[C@H](C)c1nc2ncccc2c(=O)n1-c1ccc(OCC(F)(F)F)cc1`, the IC50 (commonly the midpoint of a concentration-inhibition curve) in data set [1] came to 2 nM; in data set [2], 6 nM; in [5], 4 nM; in [14], 3 nM; in [16] it was 5 nM. Besides, the Vd in data set [3] was 2.5 L/kg; in data set [7], 1.4 L/kg. The outcome in data set [4] and in [18] was Active. For the same molecule, the bioavailability – broadly, the share of a dose that reaches the circulation, judged against a reference dose that is usually intravenous – was found to be 14% in data set [6], 84% in data set [13] and 25% in [15]. For the same molecule, the MRT (commonly the average time that molecules of a dose stay in the body) was 0.65 h in data set [8] and 1.6 h in data set [10]. Moreover, the Drug uptake worked out at 35 ng/mL in [9], 11 ng/mL in data set [11], 18 ng/mL in data set [17] and 6 ng/mL in data set [19]. Besides, in [12], the outcome was Active.
